Assays:
[1] = Selectivity index, ratio of IC50 for HEK293 cells to IC50 for Plasmodium falciparum 3D7 after 72 hrs; type: toxicity, cell-based; conditions: human, read-out: Ratio IC50
Procedure, shortened: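 Parasite (3D7) viability assay and HEK293 viability assay, each with a 72 h exposure. Index taken as the ratio of the IC50 values, HEK293 over 3D7.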

Plasmodium falciparum [2] = experiment: Antimalarial activity against Plasmodium falciparum 3D7 infected in RBC assessed as growth inhibition after 48 hrs by SYBR Green-I fluorescence assay; type: functional, organism-based; conditions: 3D7, 48 h
Procedure, shortened: (§1)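 Parasite-infected red cells exposed to compound for 48 h; growth read by SYBR Green-I fluorescence; IC50 derived. Where a ± is given, it is the standard deviation of three individual experiments.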

Plasmodium falciparum [3] = experiment: Resistant index, ratio of IC50 for Plasmodium falciparum K1 to IC50 for Plasmodium falciparum 3D7; type: functional
Procedure, shortened: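 Ratio of K1 to 3D7 IC50 values. Each IC50 comes from a 48 h drug exposure of the P. falciparum strain, with growth read by SYBR Green-I fluorescence. Where spread is given, it is the standard deviation of three individual experiments.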

Plasmodium falciparum [4] = experiment: Antimalarial activity against mid to late trophozoite stage of Plasmodium falciparum 3D7 infected in RBC assessed as nonviable parasite at 15 uM after 0.5 hrs by SYTO 61 staining-based flow cytometric analysis relative to untreated control; type: functional
Plasmodium falciparum [5] = experiment: Antimalarial activity against mid to late trophozoite stage of Plasmodium falciparum 3D7 infected in RBC assessed as nonviable parasite at 0.6 uM after 0.5 hrs by SYTO 61 staining-based flow cytometric analysis relative to untreated control; type: functional
Plasmodium falciparum [6] = experiment: Gametocytocidal activity against synchronous stage 1 to 3 of transgenic Plasmodium falciparum NF54 gametocyte harboring pfs16 promoter assessed as parasite viability after 72 hrs by luciferase reporter gene assay; type: functional, organism-based; conditions: NF54, 72 h
Plasmodium falciparum [7] = experiment: Antimalarial activity against mid to late trophozoite stage of Plasmodium falciparum 3D7 infected in RBC assessed as abnormal mitochondria at 3 uM after 0.5 hrs by MitoTracker Red CMXRos-based fluorescence microscopic analysis relative to untreated control; type: functional
Plasmodium falciparum [8] = experiment: Gametocytocidal activity against synchronous stage 4 to 5 of transgenic Plasmodium falciparum NF54 gametocyte harboring pfs16 promoter assessed as parasite viability after 72 hrs by MitoTracker Red CMXRos-based assay; type: functional, organism-based; conditions: NF54, 72 h
Plasmodium falciparum [9] = experiment: Antimalarial activity against mid to late trophozoite stage of Plasmodium falciparum 3D7 infected in RBC assessed as nonviable parasite at 3 uM after 0.5 hrs by SYTO 61 staining-based flow cytometric analysis relative to untreated control; type: functional
Plasmodium falciparum [10] = experiment: Antimalarial activity against mid to late trophozoite stage of Plasmodium falciparum 3D7 infected in RBC assessed as abnormal mitochondria at 0.6 uM after 0.5 hrs by MitoTracker Red CMXRos-based fluorescence microscopic analysis relative to untreated control; type: functional
[11] = Inhibition of beta-hematin formation after 24 hrs by spectrophotometric analysis in presence of nonidet P40; type: functional
Plasmodium falciparum [12] = experiment: Ratio of IC50 for trophozoite stage of Plasmodium falciparum 3D7 infected in RBC after 5 hrs in presence of 5 uM ALLN to IC50 for trophozoite stage of Plasmodium falciparum 3D7 infected in RBC after 5 hrs in absence of ALLN; type: functional
Procedure, shortened: (§2)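 Trophozoite-stage parasites pulsed 5 h with compound, with or without ALLN (0.2 or 5 μM). Drug and ALLN then removed; culture continued a further 43 h before survival was assessed. Antagonism expressed as the ratio of IC50 with ALLN to IC50 without ALLN.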

Plasmodium falciparum [13] = experiment: Antimalarial activity against mid to late trophozoite stage of Plasmodium falciparum 3D7 infected in RBC assessed as abnormal mitochondria at 15 uM after 0.5 hrs by MitoTracker Red CMXRos-based fluorescence microscopic analysis relative to untreated control; type: functional
Plasmodium falciparum [14] = experiment: Ratio of IC50 for trophozoite stage of Plasmodium falciparum 3D7 infected in RBC after 5 hrs in presence of 0.2 uM ALLN to IC50 for trophozoite stage of Plasmodium falciparum 3D7 infected in RBC after 5 hrs in absence of ALLN; type: functional; procedure, shortened: as §2
Plasmodium falciparum [15] = experiment: Antimalarial activity against trophozoite stage of Plasmodium falciparum 3D7 infected in RBC assessed as growth inhibition after 5 hrs by SYBR Green-I fluorescence assay; type: functional, organism-based; conditions: 3D7, 5 h
Procedure, shortened: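 Trophozoite-stage parasites pulsed with compound for 5 h. Drug then washed out and parasites cultured a further 43 h before survival was assessed.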

Plasmodium falciparum [16] = experiment: Ratio of IC50 for trophozoite stage of Plasmodium falciparum 3D7 infected in RBC after 5 hrs to IC50 for Plasmodium falciparum 3D7 infected in RBC after 48 hrs; type: functional
Plasmodium falciparum [17] = experiment: Gametocytocidal activity against asexual stage of transgenic Plasmodium falciparum NF54 gametocyte harboring pfs16 promoter assessed as parasite viability after 72 hrs by luciferase reporter gene assay; type: functional, organism-based; conditions: NF54, 72 h
Plasmodium falciparum [18] = experiment: Antimalarial activity against Plasmodium falciparum K1 infected in RBC assessed as growth inhibition after 48 hrs by SYBR Green-I fluorescence assay; type: functional, organism-based; conditions: K1, 48 h; procedure, shortened: as §1
Plasmodium falciparum [19] = experiment: Antimalarial activity against mid to late trophozoite stage of Plasmodium falciparum 3D7 infected in RBC assessed as abnormal mitochondria at 20 uM after 0.5 hrs by MitoTracker Red CMXRos-based fluorescence microscopic analysis relative to untreated control; type: functional

C[n+]1c(/C=C/c2c[nH]c3ccccc23)cc(N)c2ccccc21.[I-]
selectivity ratio at 72 h [1]: 35 | IC50 (Plasmodium falciparum [2]): 0.2 µM | Ratio IC50 (Plasmodium falciparum [3]): 0.6 | Activity (Plasmodium falciparum [4]): 81% | Activity (Plasmodium falciparum [5]): 8% | IC50 (Plasmodium falciparum [6]): 0.3 µM | Activity (Plasmodium falciparum [7]): 91% | IC50 (Plasmodium falciparum [8]): 4 µM | Activity (Plasmodium falciparum [9]): 73% | Activity (Plasmodium falciparum [10]): 18% | IC50 [11]: 1400 µM | Ratio IC50 (Plasmodium falciparum [12]): 3 | Activity (Plasmodium falciparum [13]): 100% | Ratio IC50 (Plasmodium falciparum [14]): 1.5 | IC50 (Plasmodium falciparum [15]): 1 µM | Ratio IC50 (Plasmodium falciparum [16]): 5 | IC50 (Plasmodium falciparum [17]): 0.1 µM | IC50 (Plasmodium falciparum [18]): 0.12 µM

CN(C)c1ccc2nc3ccc(N(C)C)cc3[s+]c2c1.[Cl-] [METHYLENE BLUE ANHYDROUS]
IC50 (Plasmodium falciparum [2]): 0.02 µM | Ratio IC50 (Plasmodium falciparum [12]): 3.2 | Ratio IC50 (Plasmodium falciparum [14]): 2.1 | IC50 (Plasmodium falciparum [15]): 0.03 µM | Ratio IC50 (Plasmodium falciparum [16]): 1.5 | IC50 (Plasmodium falciparum [18]): 0.008 µM

CCN(CC)CCCC(C)Nc1cc(/C=C/c2c[nH]c3ccccc23)nc2ccccc12 (stereo not drawn)
selectivity ratio at 72 h [1]: 87 | IC50 (Plasmodium falciparum [2]): 0.1 µM | Ratio IC50 (Plasmodium falciparum [3]): 3 | IC50 [11]: 1100 µM | Ratio IC50 (Plasmodium falciparum [12]): 2.6 | Ratio IC50 (Plasmodium falciparum [14]): 1.6 | IC50 (Plasmodium falciparum [15]): 0.17 µM | Ratio IC50 (Plasmodium falciparum [16]): 1.7 | IC50 (Plasmodium falciparum [18]): 0.33 µM

N#CC(C#N)=NNc1cccc(Cl)c1 [CARBONYL CYANIDE M-CHLOROPHENYLHYDRAZONE]
Activity (Plasmodium falciparum [19]): 74%

Cc1cc(N)c2ccccc2[n+]1C
IC50 (Plasmodium falciparum [2]): > 4 µM | IC50 (Plasmodium falciparum [18]): > 5 µM

Nc1cc(CCc2c[nH]c3ccccc23)nc2ccccc12
selectivity ratio at 72 h [1]: 67 | IC50 (Plasmodium falciparum [2]): 0.9 µM | IC50 (Plasmodium falciparum [18]): 2.2 µM

C[n+]1c(/C=C/c2c[nH]c3cc(F)ccc23)cc(N)c2ccccc21.[I-]
selectivity ratio at 72 h [1]: 4 | IC50 (Plasmodium falciparum [2]): 0.29 µM | Ratio IC50 (Plasmodium falciparum [3]): 0.3 | IC50 (Plasmodium falciparum [18]): 0.14 µM

C[n+]1c(/C=C/c2n[nH]c3ccccc23)cc(N)c2ccccc21.[I-]
selectivity ratio at 72 h [1]: 107 | IC50 (Plasmodium falciparum [2]): 0.7 µM | Ratio IC50 (Plasmodium falciparum [3]): 0.3 | IC50 [11]: 1500 µM | IC50 (Plasmodium falciparum [18]): 0.23 µM

— ChEMBL document CHEMBL2417386, “Novel conjugated quinoline-indoles compromise Plasmodium falciparum mitochondrial function and show promising antimalarial activity” (J Med Chem, 2013)
